Results on 2 molecules are retold here after ChEMBL document CHEMBL3862029, “Discovery of 8-Membered Ring Sulfonamides as Inhibitors of Oncogenic Mutant Isocitrate Dehydrogenase 1” (ACS Med Chem Lett, 2016).

≈ marks a conversion by molar mass, not a printed value. Calls of active or inactive are those of the source.

Series [1] concerns Isocitrate dehydrogenase [NADP] cytoplasmic (Homo sapiens), O75874 [R132H]. Description: (§1) Inhibition of IDH1-R132H mutant (unknown origin) expressed in human HA1EM cells assessed as suppression of R-2HG secretion measured after 72 hrs by LC-MS/MS analysis. Type of series: cell-based. An outline of the steps:
(§2)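 HA1E-M cells (HEK-293 derivative) engineered to overexpress IDH1-R132H and release R-2HG into growth media. Compound treatment for 72 h, then R-2HG in conditioned media measured by LC-MS. Values normalized to DMSO-treated controls; EC50 from three independent experiments, each run in triplicate.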

Series [2] has as its target T1, Isocitrate dehydrogenase [NADP] cytoplasmic (Homo sapiens, UniProt O75874, R132H). The series is described as §1. It is filed as cell-based. The method in brief: as §2
Target sequence in this assay (O75874 whole entry R132H): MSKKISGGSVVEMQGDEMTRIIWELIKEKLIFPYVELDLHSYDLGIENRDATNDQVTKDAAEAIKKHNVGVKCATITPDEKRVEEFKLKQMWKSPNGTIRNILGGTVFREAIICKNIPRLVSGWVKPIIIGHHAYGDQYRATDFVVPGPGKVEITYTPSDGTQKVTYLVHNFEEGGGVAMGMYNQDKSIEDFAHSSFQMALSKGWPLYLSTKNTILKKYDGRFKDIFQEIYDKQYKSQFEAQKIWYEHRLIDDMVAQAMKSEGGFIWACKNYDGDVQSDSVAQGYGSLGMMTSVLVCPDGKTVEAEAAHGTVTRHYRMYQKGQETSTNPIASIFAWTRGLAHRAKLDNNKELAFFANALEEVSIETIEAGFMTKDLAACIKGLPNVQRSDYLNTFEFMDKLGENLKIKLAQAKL
Series [3] relates to Isocitrate dehydrogenase [NADP] cytoplasmic (Homo sapiens), O75874 [R132H]. Description: Inhibition of human C-terminal His8-tagged IDH1-R132H mutant expressed in Escherichia coli Rosetta assessed as inhibition of ketoreductase activity by measuring NADPH consumption preincubated for 10 mins followed by addition of NADPH and alpha-KG as substrate by fluorescence method. An outline of the steps: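 Purified IDH1-R132H incubated with α-KG and NADPH; direct kinetic read of falling NADPH fluorescence, run in dose. Enzyme concentration kept below that of the screening assays so inhibitor stays far above enzyme. IC50 values are geometric means of at least three independent experiments.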

The test system is the same in series [4]. Put plainly: Competitive inhibition of recombinant human C-terminal His8-tagged IDH1-R132H mutant expressed in Escherichia coli Rosetta cells assessed as inhibition of ketoreductase activity by measuring NADPH consumption preincubated for 10 mins followed by addition of NADPH and varying levels of alpha-KG as substrate in presence of constant Mg2+ concentration by fluorescence method.

Series [5] in a line: Thermodynamic solubility of the compound in PBS at 100 uM and pH 7.4 measured after 18 hrs by UPLC-MS analysis. It is filed as physicochemical. The note with it: read-out: Therm_solubility.
Series [6] is described as follows: Half life in mouse liver microsomes at 1 uM by LC-MS/MS analysis. Type of series: ADME. Background: Liver microsomes are a subcellular fraction often used to study metabolism.
Series [7] can be described thus: Protein binding in mouse plasma at 5 uM measured after 5 hrs by rapid equilibrium dialysis method. Type of series: ADME, cell-free. The note with it: read-out: PPB (converted). (In general: Equilibrium dialysis compares concentrations on both sides of a semipermeable membrane.)
Series [8] addresses Isocitrate dehydrogenase [NADP] cytoplasmic (Homo sapiens, UniProt O75874, R132C). Description: Inhibition of human C-terminal His8-tagged IDH1-R132C mutant expressed in Escherichia coli Rosetta assessed as inhibition of ketoreductase activity by measuring NADPH consumption preincubated for 10 mins followed by addition of NADPH and alpha-KG as substrate by fluorescence method.

Series [9] deals with T1, Isocitrate dehydrogenase [NADP] cytoplasmic. Put plainly: Inhibition of human C-terminal His8-tagged IDH1-R132H mutant expressed in Escherichia coli Rosetta assessed as inhibition of ketoreductase activity by measuring NADPH consumption preincubated for 60 mins followed by addition of alpha-KG as substrate measured after 50 mins in presence of NADPH and Mg2+ by resazurin based diaphorase-coupled fluorescence assay. The method in brief: (§3)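 IDH1-R132H–Mg2+ ketoreductase assay reading NADPH consumption through a diaphorase-coupled fluorescence reaction. Buffer contained 0.01% Tween 20 against aggregation. Primary screen at 15 μM in duplicate, with positives set at ≥60% inhibition in both replicates. Retests were in 8-point dose.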
For orientation: Resazurin is reduced to fluorescent resorufin, in cell work by metabolically active cells.
Target sequence in this assay (O75874 2-414 R132H limits assumed): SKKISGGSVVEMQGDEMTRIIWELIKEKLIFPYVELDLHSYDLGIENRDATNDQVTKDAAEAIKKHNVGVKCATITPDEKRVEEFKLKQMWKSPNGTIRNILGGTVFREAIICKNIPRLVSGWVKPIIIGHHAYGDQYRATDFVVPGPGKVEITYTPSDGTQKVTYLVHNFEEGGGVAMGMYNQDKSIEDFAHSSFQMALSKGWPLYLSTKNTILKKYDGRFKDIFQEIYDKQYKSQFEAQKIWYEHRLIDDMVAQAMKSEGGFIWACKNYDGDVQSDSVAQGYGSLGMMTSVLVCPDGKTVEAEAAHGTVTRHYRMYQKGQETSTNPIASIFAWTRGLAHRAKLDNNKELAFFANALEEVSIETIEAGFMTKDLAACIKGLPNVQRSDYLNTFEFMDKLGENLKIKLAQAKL

For series [10], the system named is Isocitrate dehydrogenase [NADP] cytoplasmic (Homo sapiens), O75874 [R132H]. Description: Competitive inhibition of recombinant human C-terminal His8-tagged IDH1-R132H mutant expressed in Escherichia coli Rosetta cells assessed as inhibition of ketoreductase activity by measuring NADPH consumption preincubated for 10 mins followed by addition of NADPH and alpha-KG as substrate in presence of varying levels of Mg2+ concentration by fluorescence method.

Series [11] in a line: Protein binding in human plasma at 5 uM measured after 5 hrs by rapid equilibrium dialysis method. It is filed as ADME, cell-free. The following applies: read-out: PPB (converted).
A short description of series [12]: Cytotoxicity against human U937 cells assessed as decrease in intracellular ATP levels at >10 uM measured after 72 hrs by CellTiter-Glo assay. It is filed as toxicity, cell-based. The following applies: u-937, 72 h.
Series [13] in a line: Octanol-phosphate buffer partition coefficient, log D of compound at pH 7.4 at 67 uM. It is filed as physicochemical.
A short description of series [14]: Cytotoxicity against human THP1 cells assessed as decrease in intracellular ATP levels at >10 uM measured after 72 hrs by CellTiter-Glo assay. It is filed as toxicity, cell-based. The note with it: thp-1, 72 h.
Series [15] has as its target Isocitrate dehydrogenase [NADP] cytoplasmic (Homo sapiens, UniProt O75874). Description: Inhibition of wild type human C-terminal His8-tagged IDH1 expressed in Escherichia coli Rosetta cells assessed as reduction in isocitrate to alpha-KG conversion preincubated for 15 mins followed by substrate addition in presence of NADP+ by resazurin based diaphorase-coupled fluorescence assay. The method in brief:
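Wild-type IDH1 activity read as NADPH production from NADP+ and isocitrate, through a diaphorase-coupled fluorescence reaction analogous to the primary screen.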

Series [16] can be described thus: Cytotoxicity against human U937 cells assessed as decrease in intracellular ATP levels up to 10 uM measured after 72 hrs by CellTiter-Glo assay. Type of series: toxicity, cell-based. The following applies: u-937, 72 h.
Series [17] has as its system Isocitrate dehydrogenase [NADP] cytoplasmic (Homo sapiens), O75874 [R132H]. Description: Inhibition of human C-terminal His8-tagged IDH1-R132H mutant expressed in Escherichia coli Rosetta cells assessed as change in melting temperature at 5 uM measured over 20 mins using SYPRO orange dye by DSF analysis. The method in brief:
(§4)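 Differential scanning fluorimetry of recombinant enzyme, giving melting temperature shift with compound present. Mean of 3 independent experiments, each with 7 replicates.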

Series [18] is described as follows: Cytotoxicity against human HA1EM cells assessed as decrease in intracellular ATP levels at >10 uM measured after 72 hrs by CellTiter-Glo assay. It is filed as toxicity, cell-based. The method in brief: (§5)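 IDH1-R132H-overexpressing HA1E-M cells treated for 72 h. After media harvest, viability assessed by morphology and ATP levels. Values are normalized to DMSO controls, mean ± SD of three independent experiments each run in triplicate.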

Series [19] is described as follows: Cytotoxicity against human THP1 cells assessed as decrease in intracellular ATP levels up to 10 uM measured after 72 hrs by CellTiter-Glo assay. It is filed as toxicity, cell-based. The following applies: thp-1, 72 h.
The test system of series [20] is Isocitrate dehydrogenase [NADP] cytoplasmic (Homo sapiens), O75874 [R132H]. Description: Inhibition of human C-terminal His8-tagged IDH1-R132H mutant expressed in Escherichia coli Rosetta cells assessed as inhibition of ketoreductase activity measured as NADPH consumption preincubated for 60 mins followed by addition of NADPH and alpha-KG as substrate measured after 50 mins using Mg2+ as cofactor in presence of tween-20 detergent by resazurin/diaphorase-coupled fluorescence analysis. The method in brief:
as §3

For series [21], the target named is Isocitrate dehydrogenase [NADP], mitochondrial (Homo sapiens) (UniProt P48735). Put plainly: Inhibition of human C-terminal FLAG-tagged IDH2-R140Q mutant (1 to 452 residues) expressed in baculovirus infeceted sf9 cells assessed as inhibition of ketoreductase activity preincubated for 10 mins followed by addition of NADPH and alpha-KG as substrate by fluorescence method.

The test system of series [22] is Isocitrate dehydrogenase [NADP] cytoplasmic (Homo sapiens), O75874 [R132H]. Put plainly: Inhibition of human C-terminal His8-tagged IDH1-R132H mutant expressed in Escherichia coli Rosetta cells assessed as inhibition of ketoreductase activity measured as NADPH consumption preincubated for 60 mins followed by addition of NADPH and alpha-KG as substrate measured after 50 mins using Mg2+ ….

A short description of series [23]: Half life in human liver microsomes at 1 uM by LC-MS/MS analysis. It is filed as ADME.
The nature of series [24]: Cytotoxicity against human HA1EM cells assessed as decrease in intracellular ATP levels up to 10 uM measured after 72 hrs by CellTiter-Glo assay. It is filed as toxicity, cell-based. The method in brief:
as §5

Series [25] deals with Isocitrate dehydrogenase [NADP] cytoplasmic (Homo sapiens), O75874 [R132H]. Description: Inhibition of human C-terminal His8-tagged IDH1-R132H mutant expressed in Escherichia coli Rosetta assessed as inhibition of ketoreductase activity by measuring NADPH consumption preincubated for 20 mins followed by addition of NADPH and alpha-KG as substrate in presence of Mg2+ by spectrophotometric method. The method in brief:
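Orthogonal confirmation assay: IDH1-R132H ketoreductase activity with NADPH detected by absorbance. Positives retested in 8-point dose.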

Series [26] deals with Isocitrate dehydrogenase [NADP] cytoplasmic (Homo sapiens), O75874 [R132C]. Description: Inhibition of human C-terminal His8-tagged IDH1-R132C mutant expressed in Escherichia coli Rosetta cells assessed as change in melting temperature at 5 uM measured over 20 mins using SYPRO orange dye by DSF analysis. The method in brief:
as §4

Chain of Isocitrate dehydrogenase [NADP] cytoplasmic (Homo sapiens), O75874 [R132H] (O75874 whole entry R132H): as the sequence (O75874 whole entry R132H) above
Chain of Isocitrate dehydrogenase [NADP] cytoplasmic (Homo sapiens, UniProt O75874, R132C) (O75874 2-414 R132C limits assumed): as the sequence (O75874 2-414 R132H limits assumed) above, with H131C counted along it
Chain of Isocitrate dehydrogenase [NADP] cytoplasmic (Homo sapiens, UniProt O75874) (O75874 whole entry): as the sequence (O75874 whole entry R132H) above, with H132R counted along it
Chain of Isocitrate dehydrogenase [NADP] cytoplasmic (Homo sapiens), O75874 [R132C] (O75874 whole entry R132C): as the sequence (O75874 whole entry R132H) above, with H132C counted along it

Broadly, the EC50 is the concentration needed to bring the measured effect to its halfway point. For `Cc1ccccc1C(C(=O)NC1CCCCC1)N(C(=O)Cn1ccnc1C)c1cccc(F)c1` (centres undefined), the inhibition result in [1] was “Dose-dependent effect”. In addition, in series [2], the EC50 amounted to 60 nM. Moreover, the inhibition result in series [3] is “Active”.

In general, half-life refers to the time needed for the level to fall by half in the phase considered. Low readings indicate rapid decline, high ones slow decline. A word on the IC50: it is the point on the concentration scale where inhibition reaches its midpoint. The logD is lipophilicity at a set pH, counting ionised and neutral species. A low value points to lower lipophilicity. The term ΔTm denotes the change in melting temperature against a reference sample. For the molecule `C[C@@H]1CN([C@@H](C)CO)S(=O)(=O)c2ccc(C#Cc3cccc(F)c3)cc2O[C@H]1CN(C)C(=O)NC1CCCCC1`, the inhibition entry in series [1] is “Dose-dependent effect”. The EC50 in [2] came out at 300 nM. Also, the inhibition result in series [3], in series [4], in [10], in series [20], in series [22] and in series [25] was “Active” in each case. Besides, the solubility thermodynamic at 18 h, 100 µM in [5] worked out at 5 µM (≈ 2.86 µg/mL). Also, the half-life at 1 µM in [6] and in [23] was 42 s each time. Besides, the fraction unbound at 5 h, 5 µM in [7] is 0.037; in series [11] it was 0.005. In addition, the IC50 in series [8] is 2500 nM; in series [9], 50 to 57 nM; in series [15] it was > 20000 nM; in [21], > 20000 nM. Moreover, the Activity result is reported as “Toxic” in series [12]; “Toxic” in [14]; “Non-Toxic” in series [16]; “Toxic” in series [18]; “Non-Toxic” in series [19]; “Non-Toxic” in [24]. Further, the logD at 67 µM in series [13] is 5.19. Further, the values for the ΔTm in [17] and in series [26] were 3.7 °C and 1.4 °C, respectively.
